From paper PMC9303693 (Journal of Clinical Pharmacology, 2022)
Where two headings read alike, the source gives them in different places. Marks after values point to notes of the source that are not given here.

Experiments:
[1] = format: in vivo, human; details: for CL/F / Vd/F: acalabrutinib; for CL/F / Vd/F / half-life: arithmetic mean (SD); for AUC: AUC0‐inf; for Vd/F: Vz/F; for half-life: t1/2, total plasma acalabrutinib; for Tmax: median (minimum, maximum)
[2] = Urinary excretion and renal clearance after a single 50-mg dose; format: in vivo, human; details: for CL renal: human, urine, oral, 50 mg, mean renal clearance
Summary of the method: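 In study 2, a single oral 50-mg capsule was taken with ≈240 mL water after an overnight fast. Urine was collected predose, 0–4 h and 4–24 h post-dose and pooled per interval for each subject. Analytes were quantified by validated LC-MS/MS with deuterated internal standards over a nominal urine range of 5 to 5000 ng/mL.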

Safety evaluation = format: in vivo, human; details: for Number (%) of subjects with TEAEs: single oral 50-mg dose
Summary of the method: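 After an overnight fast, subjects took a single oral 50-mg dose as capsules with ≈240 mL water on day 1. AEs were collected until follow-up contact 14 days post-dose. Safety monitoring covered concomitant medications, serial hematology, serum chemistry and urinalysis, vital signs, 12-lead ECGs and physical examinations. Findings were summarized descriptively.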

[3] = In vitro protein binding in human plasma; format: in vitro ADME; details: human, plasma
human plasma = experiment: In vitro protein binding in human plasma; format: in vitro ADME; details: in humans (plasma)
human serum albumin = human serum albumin (Homo sapiens, UniProt P02768); experiment: In vitro protein binding in human serum albumin solution; format: in vitro ADME
[4] = In vitro protein binding in α1-acid glycoprotein solution; format: in vitro ADME; details: human
[5] = Earlier clinical studies of acalabrutinib; format: in vivo, human; details: 400-mg vs 50-mg dose, healthy subjects (data on file)
[6] = cited from earlier work
[7] = both, human, plasma, po, 50 mg, single oral 50-mg dose, Control (n = 13)
[8] = both, human, plasma, po, 50 mg, single oral 50-mg dose, Mild (n = 6)
[9] = both, human, plasma, po, 50 mg, single oral 50-mg dose, Moderate (n = 6)
[10] = human, plasma, po, 50 mg, single oral 50-mg dose, Severe (n = 8)
[11] = plasma acalabrutinib, Mild vs normal hepatic function (reference)
[12] = plasma acalabrutinib, Moderate vs normal hepatic function (reference)
[13] = plasma acalabrutinib, Severe vs normal hepatic function (reference)
[14] = severe hepatic impairment, study 2
[15] = acalabrutinib, matched normal hepatic function subjects
[16] = acalabrutinib, subjects with severe hepatic impairment
[17] = healthy subjects (n = 17), relative to no pretreatment
[18] = healthy subjects, single 400-mg dose

human serum albumin, sequence (P02768 25-609): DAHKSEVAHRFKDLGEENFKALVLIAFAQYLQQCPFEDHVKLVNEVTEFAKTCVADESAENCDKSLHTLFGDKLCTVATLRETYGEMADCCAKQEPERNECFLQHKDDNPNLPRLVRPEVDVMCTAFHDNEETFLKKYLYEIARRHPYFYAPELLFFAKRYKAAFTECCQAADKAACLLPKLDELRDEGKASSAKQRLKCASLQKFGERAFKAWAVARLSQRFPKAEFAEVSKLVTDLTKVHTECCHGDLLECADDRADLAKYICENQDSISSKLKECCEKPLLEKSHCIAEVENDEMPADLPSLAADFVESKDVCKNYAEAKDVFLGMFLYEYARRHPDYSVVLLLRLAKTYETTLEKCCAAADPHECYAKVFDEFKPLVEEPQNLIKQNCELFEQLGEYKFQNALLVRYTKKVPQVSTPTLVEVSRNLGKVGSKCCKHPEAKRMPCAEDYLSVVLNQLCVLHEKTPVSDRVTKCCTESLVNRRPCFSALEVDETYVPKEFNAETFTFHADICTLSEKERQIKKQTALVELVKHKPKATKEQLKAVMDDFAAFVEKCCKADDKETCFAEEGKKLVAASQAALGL

With CC#CC(=O)N1CCC[C@H]1c1nc(-c2ccc(C(=O)Nc3ccccn3)cc2)c2c(N)nccn12 [Acalabrutinib] the CL/F ([1]; single oral 50-mg dose, Control (n = 13)) was 218.1 ± 103.1 ^a L/h, the CL/F ([1]; single oral 50-mg dose, Mild (n = 6)) was 156.6 ± 91.1 L/h and the CL/F ([1]; single oral 50-mg dose, Moderate (n = 6)) was 280.8 ± 372.7 L/h. It also gave a CL/F ([1]; single oral 50-mg dose, Severe (n = 8)) of 48.7 ± 30.7 L/h, a CL/F ([1]; single oral 50-mg dose, Severe (n = 8), listed as acalabrutinib) of 48.7 L/h and an AUC ([1]; both, human, plasma, oral, 50 mg, LS Mean, plasma acalabrutinib, ANOVA, exponentiated LSM, Control, n 13) of 250 ng·h/mL. The AUC ([1]; both, human, plasma, oral, 50 mg, LS Mean, plasma acalabrutinib, ANOVA, exponentiated LSM, Mild, n 6) was 366 ng·h/mL, the AUC ([1]; both, human, plasma, oral, 50 mg, LS Mean, plasma acalabrutinib, ANOVA, exponentiated LSM, Moderate, n 6) was 326 ng·h/mL and the Cmax ([1]; both, human, plasma, oral, 50 mg, Cmax, LS Mean, plasma acalabrutinib, ANOVA, exponentiated LSM, Control, n 14) was 152 ng/mL. For the same molecule, the Cmax ([1]; both, human, plasma, oral, 50 mg, Cmax, LS Mean, plasma acalabrutinib, ANOVA, exponentiated LSM, Mild, n 6) was 292 ng/mL, the Cmax ([1]; both, human, plasma, oral, 50 mg, Cmax, LS Mean, plasma acalabrutinib, ANOVA, exponentiated LSM, Moderate, n 6) was 156 ng/mL and the AUC ([1]; both, human, plasma, po, 50 mg, total plasma acalabrutinib, single oral 50-mg dose, Control (n = 13), geometric mean (geometric CV%)) was 250 ng·h/mL. For the same molecule, the AUC ([1]; both, human, plasma, po, 50 mg, total plasma acalabrutinib, single oral 50-mg dose, Mild (n = 6), geometric mean (geometric CV%)) was 366 ng·h/mL, the AUC ([1]; both, human, plasma, po, 50 mg, total plasma acalabrutinib, single oral 50-mg dose, Moderate (n = 6), geometric mean (geometric CV%)) was 326 ng·h/mL and the Cmax ([1]; both, human, plasma, po, 50 mg, Cmax, total plasma acalabrutinib, single oral 50-mg dose, fasted, Control, normal hepatic function (n = 14), geometric mean (geometric CV%)) was 152 ng/mL. For the same molecule, the Cmax ([1]; both, human, plasma, po, 50 mg, Cmax, total plasma acalabrutinib, single oral 50-mg dose, fasted, Mild, Child-Pugh class A (n = 6), geometric mean (geometric CV%)) was 292 ng/mL, the Cmax ([1]; both, human, plasma, po, 50 mg, Cmax, total plasma acalabrutinib, single oral 50-mg dose, fasted, Moderate, Child-Pugh class B (n = 6), geometric mean (geometric CV%)) was 156 ng/mL and the Vd/F [1, 7] was 722 ± 520 L. The Vd/F [1, 8] was 471 ± 222 L, the Vd/F [1, 9] was 2140 ± 2720 L and the half-life [1, 7] was 2.2 ± 0.8 h. For the same molecule, the half-life [1, 8] was 2.3 ± 0.9 h, the half-life [1, 9] was 7.9 ± 12.7 h and the Tmax ([1]; both, human, plasma, po, 50 mg, total plasma acalabrutinib, single oral 50-mg dose, Control (n = 14)) was 0.6 h. The Tmax ([1]; both, human, plasma, po, 50 mg, total plasma acalabrutinib, single oral 50-mg dose, Mild (n = 6)) was 0.8 h, the Tmax ([1]; both, human, plasma, po, 50 mg, total plasma acalabrutinib, single oral 50-mg dose, Moderate (n = 6)) was 1 h and the AUC ([1]; human, plasma, oral, 50 mg, LS Mean, plasma acalabrutinib, ANOVA, exponentiated LSM, Severe, n 8) was 1170 ng·h/mL. The Cmax ([1]; human, plasma, oral, 50 mg, Cmax, LS Mean, plasma acalabrutinib, ANOVA, exponentiated LSM, Severe, n 8) was 726 ng/mL, the AUC ([1]; human, plasma, po, 50 mg, total plasma acalabrutinib, single oral 50-mg dose, Severe (n = 8), geometric mean (geometric CV%)) was 1170 ng·h/mL and the Cmax ([1]; human, plasma, po, 50 mg, Cmax, total plasma acalabrutinib, single oral 50-mg dose, fasted, Severe, Child-Pugh class C (n = 8), geometric mean (geometric CV%)) was 726 ng/mL. For the same molecule, the Vd/F [1, 10] was 167 ± 70.3 L, the half-life [1, 10] was 2.7 ± 1.1 h and the “AUC0‐inf GMR: Test/Reference” value [1, 11] was 146.2%. For the same molecule, the “Cmax GMR: Test/Reference” value [1, 11] was 191.3%, the “AUC0‐inf GMR: Test/Reference” value [1, 12] was 130.5% and the “Cmax GMR: Test/Reference” value [1, 12] was 102.2%. For the same molecule, the “AUC0‐inf GMR: Test/Reference” value [1, 13] was 467.3%, the “Cmax GMR: Test/Reference” value [1, 13] was 476.2% and the “increase of unbound acalabrutinib AUC0‐last compared with control subjects” value [1, 14] was 3.6 fold. The “increase of unbound acalabrutinib Cmax compared with control subjects” value [1, 14] was 3.8 fold, the “increase of acalabrutinib Cmax compared with control subjects” value ([1]; single 50-mg dose, mild hepatic impairment) was 1.9 fold and the “increase of acalabrutinib AUC compared with control subjects” value ([1]; single 50-mg dose, mild hepatic impairment (Child-Pugh class A)) was 1.90 fold. The “difference in acalabrutinib Cmax compared with control subjects” value ([1]; single 50-mg dose, moderate hepatic impairment) was “did not result in any appreciable difference”, the “increase of acalabrutinib AUC compared with control subjects” value ([1]; single 50-mg dose, moderate hepatic impairment (Child-Pugh class B)) was 1.48 fold and the Cmax ([1]; total plasma acalabrutinib, single oral 50-mg dose, fasted, Moderate, Child-Pugh class B (n = 6), geometric mean (geometric CV%)) was 155.7 (246.9) ng/mL. For the same molecule, the “AUC0‐inf” value ([1]; total plasma acalabrutinib, single oral 50-mg dose, Moderate (n = 6), geometric mean (geometric CV%)) was 326.4 (177.9) ng • h/mL, the “renal clearance as share of the systemic clearance” value [2, 15] was “≈ 0.5%” and the “renal clearance as share of the apparent systemic clearance” value [2, 16] was “≈ 1.7%”. For the same molecule, the CL renal [2, 15] was 21.2 mL/min, the CL renal [2, 16] was 12.9 mL/min and the “share of the 50‐mg oral dose excreted in urine” value ([2]; matched normal hepatic function subjects, 24-hour urine collection interval) was “≈ 0.6%”. The “share of the 50‐mg oral dose excreted in urine” value ([2]; subjects with severe hepatic impairment) was “approximately 1.8%”, the “Number (%) of subjects with TEAEs” value (Safety evaluation; Control (n = 14)) was 0 and the “Number (%) of subjects with TEAEs” value (Safety evaluation; Mild hepatic impairment (n = 6)) was 2 (33). For the same molecule, the “Number (%) of subjects with TEAEs” value (Safety evaluation; Moderate hepatic impairment (n = 6)) was 0, the “Number (%) of subjects with TEAEs” value (Safety evaluation; Overall (N = 34)) was 3 (9) and the “Number (%) of subjects with TEAEs” value (Safety evaluation; Severe hepatic impairment (n = 8)) was 1 (13). For the same molecule, the tolerability (Safety evaluation; single oral dose of 50 mg, healthy subjects and subjects with mild, moderate, or severe hepatic impairment) was “well tolerated”, the “deaths, serious AEs, discontinuations due to AEs” value (Safety evaluation; single oral dose of 50 mg, study 1 and study 2) was “no deaths, serious AEs, or subject discontinuations due to AEs” and the fraction unbound [3] was 0.025. The “free fraction (percentage unbound)” value (human plasma) was 2.5%, the fraction unbound (human serum albumin) was 0.063 and the fraction unbound [4] was 0.589. For the same molecule, the “clinical margin of safety for the 50‐mg dose, AUC0‐last” value [5] was about 16 fold, the “clinical margin of safety for the 50‐mg dose, Cmax” value [5] was “≈ 7.5 fold” and the “mean elimination t1/2” value [6] was “≈ 1 hour”. For the same molecule, the “increase of mean plasma AUC0‐last in the presence of itraconazole” value [6, 17] was 5.1 fold, the “increase of mean plasma Cmax in the presence of itraconazole” value [6, 17] was 3.9 fold and the “mean AUC0‐last” value [6, 18] was 3966 ng·h/mL. The “mean Cmax” value [6, 18] was 1672 ng/mL.
